The source made the active and inactive calls. The calls are words filed in the database; no cut-off is given here.

Data set [1] relates to Mycobacterium avium. As to the kind of experiment: Antimycobacterial activity against pyrazinamide-resistant Mycobacterium avium CNCTC My 152/73 after 5 days by microplate alamar blue assay. The format is functional. The settings on record: CNCTC My 152/73, 120 h. An outline of the steps: (§1)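 Microplate alamar blue assay run at pH 5.6, using conditions optimized for pyrazinamide. Strains came from the Czech National Collection of Type Cultures. MIC was read in µg/mL and converted to µM using molecular weight.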
(Resazurin is reduced to fluorescent resorufin, in cell work by metabolically active cells.)

The subject of a further data set is HepG2. As to the kind of experiment: Cytotoxicity against human HepG2 cells after 24 hrs. The settings on record: HepG2, 24 h. The format is cell-based. An outline of the steps:
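HepG2 human liver cells; loss of viability measured by a colorimetric tetrazolium-reduction assay. IC50 derived from the toxicity curves. Where limited solubility in the culture medium capped the tested concentration, only an estimate of the toxic concentration was given.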

Data set [2] can be described thus: Selectivity index, ratio of IC50 for human HepG2 cells to MIC for Mycobacterium tuberculosis H37Rv CNCTC My 331/88. The format is toxicity, cell-based. The settings on record: read-out: Selectivity Index. Summed up: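 HepG2 human liver cell viability was measured by a colorimetric tetrazolium-reduction assay, and IC50 was derived from the toxicity curves. MIC against M. tuberculosis H37Rv came from the alamar blue microplate assay at pH 5.6. SI = IC50/MIC, both in molar units.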

A short description of data set [3]: Lipophilicity, log K of the compound by HPLC analysis. The format is physicochemical.
Data set [4] deals with Mycobacterium avium. The experiment in a line: Antimycobacterial activity against pyrazinamide-resistant Mycobacterium avium CNCTC My 80/72 after 5 days by microplate alamar blue assay. The format is functional. The settings on record: CNCTC My 80/72, 120 h. An outline of the steps:
as §1

Another data set concerns Mycobacterium kansasii. The experiment in a line: Antimycobacterial activity against pyrazinamide-resistant Mycobacterium kansasii CNCTC My 235/80 after 5 days by microplate alamar blue assay. The format is functional. The settings on record: CNCTC My 235/80, 120 h. Summed up:
as §1

Data set [5] deals with Mycobacterium tuberculosis. The experiment in a line: Antimycobacterial activity against Mycobacterium tuberculosis H37Rv CNCTC My 331/88 after 5 days by microplate alamar blue assay. The format is functional. The settings on record: H37Rv CNCTC My 331/88, 120 h. An outline of the steps: as §1
Data set [6] has as its system Trichophyton mentagrophytes. As to the kind of experiment: Antifungal activity against Trichophyton mentagrophytes 445 after 72 to 120 hrs by microdilution broth method. The format is functional, organism-based.
The next data set deals with Lichtheimia corymbifera. The experiment in a line: Antifungal activity against Absidia corymbifera 272 after 72 to 120 hrs by microdilution broth method. The format is functional, organism-based. A general note: Broth dilution looks for growth in wells or tubes with falling amounts of substance.
A further data set concerns Aspergillus fumigatus. As to the kind of experiment: Antifungal activity against Aspergillus fumigatus 231 after 72 to 120 hrs by microdilution broth method. The format is functional, organism-based.
The next data set deals with Nakaseomyces glabratus. The experiment in a line: Antifungal activity against Candida glabrata 20/I after 72 to 120 hrs by microdilution broth method. The format is functional, organism-based.
Another data set deals with Trichosporon asahii. The experiment in a line: Antifungal activity against Trichosporon asahii 1188 after 72 to 120 hrs by microdilution broth method. The format is functional, organism-based.
For a further data set, the system named is Pichia kudriavzevii. The experiment in a line: Antifungal activity against Candida krusei E28 after 72 to 120 hrs by microdilution broth method. The format is functional, organism-based.
The subject of another data set is Candida tropicalis. As to the kind of experiment: Antifungal activity against Candida tropicalis 156 after 72 to 120 hrs by microdilution broth method. The format is functional, organism-based.
The test system of another data set is Candida albicans. As to the kind of experiment: Antifungal activity against Candida albicans ATCC 44859 after 72 to 120 hrs by microdilution broth method. The format is functional, organism-based.
The subject of data set [7] is Trichophyton mentagrophytes. The experiment in a line: Antifungal activity against Trichophyton mentagrophytes after 72 to 120 hrs by microdilution broth method. The format is functional, organism-based.
In data set [8] the test system is Staphylococcus epidermidis. The experiment in a line: Antibacterial activity against Staphylococcus epidermidis H 6966/08 after 48 hrs by microdilution broth method. The format is functional. An outline of the steps:
(§2)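 Antibacterial screen with compound concentrations up to a highest level of 500 µM. Results expressed as MIC in µM.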

Data set [9] deals with Klebsiella pneumoniae. As to the kind of experiment: Antibacterial activity against ESBL positive Klebsiella pneumoniae J 14368/08 after 24 to 48 hrs by microdilution broth method. The format is functional, organism-based. An outline of the steps:
as §2

The subject of data set [10] is Klebsiella pneumoniae. As to the kind of experiment: Antibacterial activity against Klebsiella pneumoniae D 11750/08 after 24 to 48 hrs by microdilution broth method. The format is functional, organism-based. An outline of the steps: as §2
The next data set concerns Enterococcus sp. As to the kind of experiment: Antibacterial activity against Enterococcus sp. J 14365/08 after 24 to 48 hrs by microdilution broth method. The format is functional, organism-based. An outline of the steps: as §2
In data set [11] the test system is Staphylococcus epidermidis. The experiment in a line: Antibacterial activity against methicillin-resistant Staphylococcus epidermidis H 5996/08 after 24 to 48 hrs by microdilution broth method. The format is functional, organism-based.
Another data set deals with Pseudomonas aeruginosa. As to the kind of experiment: Antibacterial activity against Pseudomonas aeruginosa CCM 1961 after 24 to 48 hrs by microdilution broth method. The format is functional, organism-based. An outline of the steps: as §2
The subject of the next data set is Escherichia coli. The experiment in a line: Antibacterial activity against Escherichia coli CCM 4517 after 24 to 48 hrs by microdilution broth method. The format is functional, organism-based. An outline of the steps: as §2
For the next data set, the system named is Staphylococcus aureus. As to the kind of experiment: Antibacterial activity against Staphylococcus aureus CCM 4516/08 after 24 to 48 hrs by microdilution broth method. The format is functional, organism-based. Summed up:
as §2

Data set [12] relates to Staphylococcus epidermidis. As to the kind of experiment: Antibacterial activity against Staphylococcus epidermidis H 6966/08 up to 500 uM after 24 to 48 hrs by microdilution broth method. The format is functional, organism-based. Summed up:
as §2

As for `CCCCCCCNc1cnc(C(N)=O)cn1`, the MIC is > 100 µg/mL against Mycobacterium avium [1], > 100 µg/mL against Mycobacterium avium [4], 53 µM against Mycobacterium kansasii and 53 µM in data set [5]. Further, the IC50 in the data set on HepG2 is > 0.25 mM. The selectivity ratio in data set [2] was > 4.7. In data set [3], the “log K” value was 0.4658. For the same compound, the result (in data set [6]; with Lichtheimia corymbifera; in the data set with Aspergillus fumigatus; with Nakaseomyces glabratus; with Trichosporon asahii; in the data set with Pichia kudriavzevii) was inactive. Also, the result (with Candida tropicalis; with Candida albicans; in data set [7]; in data set [8]; in the data set on Klebsiella pneumoniae [9]; with Klebsiella pneumoniae [10]) was inactive. In addition, the result (in the data set with Enterococcus sp.; in data set [11]; with Pseudomonas aeruginosa; in the data set on Escherichia coli; with Staphylococcus aureus; in [12]) was inactive.

Turning to `NC(=O)c1cncc(Cl)n1`, the MIC against Mycobacterium avium [1] is > 100 µg/mL; against Mycobacterium avium [4] it was > 100 µg/mL; with Mycobacterium kansasii it was > 100 µg/mL; in data set [5] it was 635 µM. Inhibition in the data set with HepG2 was half-maximal at 3.5 mM (IC50). For the same compound, in data set [2], the selectivity ratio is 5.5. For the same compound, in [3], the “log K” value is reported as -0.4165. For the same compound, the result (in data set [6]; with Lichtheimia corymbifera; in the data set with Aspergillus fumigatus; in the data set on Nakaseomyces glabratus; with Trichosporon asahii; in the data set on Pichia kudriavzevii) was inactive. Moreover, the result (in the data set with Candida tropicalis; in the data set with Candida albicans; in [7]; in data set [8]; with Klebsiella pneumoniae [9]; with Klebsiella pneumoniae [10]) was inactive. The outcome (with Enterococcus sp.; in data set [11]; in the data set with Pseudomonas aeruginosa; in the data set with Escherichia coli; in the data set on Staphylococcus aureus; in data set [12]) was inactive.

Regarding `NC(=O)c1cnccn1` [PYRAZINAMIDE], the MIC in the data set on Mycobacterium avium [1] is > 100 µg/mL; in the data set on Mycobacterium avium [4] it was > 100 µg/mL; in the data set on Mycobacterium kansasii it was > 100 µg/mL; in data set [5] it was 102 µM. Moreover, the IC50 in the data set with HepG2 is > 10 mM. Moreover, the selectivity ratio in [2] was > 98.1. The “log K” value in [3] is on record as -0.6872.

For `CCCCCNc1cnc(C(N)=O)cn1`, the MIC (against Mycobacterium avium [1]; against Mycobacterium avium [4]; in the data set on Mycobacterium kansasii; in data set [5]) was > 100 µg/mL throughout. Also, in data set [3], the “log K” value is given as 0.0181. Also, the result (in data set [6]; in the data set on Lichtheimia corymbifera; in the data set on Aspergillus fumigatus; in the data set with Nakaseomyces glabratus; in the data set on Trichosporon asahii; in the data set on Pichia kudriavzevii) was inactive. The outcome (in the data set with Candida tropicalis; in the data set with Candida albicans; in data set [7]; in data set [8]; in the data set with Klebsiella pneumoniae [9]; with Klebsiella pneumoniae [10]) was inactive. Besides, the outcome (in the data set on Enterococcus sp.; in data set [11]; with Pseudomonas aeruginosa; with Escherichia coli; in the data set on Staphylococcus aureus; in data set [12]) was inactive.

Take `CCCCNc1cnc(C(N)=O)cn1`: the MIC (in the data set with Mycobacterium avium [1]; against Mycobacterium avium [4]; against Mycobacterium kansasii; in data set [5]) was > 100 µg/mL throughout. For the same compound, the “log K” value in data set [3] is -0.191. For the same compound, the outcome (in [6]; in the data set with Lichtheimia corymbifera; in the data set with Aspergillus fumigatus; in the data set with Nakaseomyces glabratus; with Trichosporon asahii; in the data set on Pichia kudriavzevii) was inactive. The result (in the data set with Candida tropicalis; with Candida albicans; in data set [7]; in data set [8]; in the data set with Klebsiella pneumoniae [9]; in the data set on Klebsiella pneumoniae [10]) was inactive. Also, the result (in the data set with Enterococcus sp.; in data set [11]; in the data set with Pseudomonas aeruginosa; with Escherichia coli; in the data set on Staphylococcus aureus; in [12]) was inactive.

Take `CCCNc1cnc(C(N)=O)cn1`: the minimum inhibitory concentration (MIC) (in the data set with Mycobacterium avium [1]; against Mycobacterium avium [4]; in the data set on Mycobacterium kansasii; in data set [5]) was > 100 µg/mL in each case. In addition, in data set [3], the “log K” value is given as -0.3878. In addition, the outcome (in data set [6]; in the data set on Lichtheimia corymbifera; in the data set with Aspergillus fumigatus; in the data set with Nakaseomyces glabratus; with Trichosporon asahii; with Pichia kudriavzevii) was inactive. Also, the result (in the data set with Candida tropicalis; with Candida albicans; in [7]; in [8]; in the data set with Klebsiella pneumoniae [9]; in the data set on Klebsiella pneumoniae [10]) was inactive. Besides, the outcome (in the data set on Enterococcus sp.; in data set [11]; in the data set on Pseudomonas aeruginosa; with Escherichia coli; in the data set on Staphylococcus aureus; in data set [12]) was inactive.

Take `NC(=O)c1cnc(N)cn1`: the MIC (in the data set on Mycobacterium avium [1]; in the data set with Mycobacterium avium [4]; against Mycobacterium kansasii; in [5]) was > 100 µg/mL each time. For the same compound, the “log K” value in data set [3] is on record as -0.7852. In addition, the result (in data set [6]; in the data set on Lichtheimia corymbifera; with Aspergillus fumigatus; in the data set with Nakaseomyces glabratus; with Trichosporon asahii; in the data set on Pichia kudriavzevii) was inactive. Besides, the outcome (in the data set with Candida tropicalis; in the data set with Candida albicans; in data set [7]; in [8]; in the data set with Klebsiella pneumoniae [9]; with Klebsiella pneumoniae [10]) was inactive. Moreover, the outcome (with Enterococcus sp.; in [11]; with Pseudomonas aeruginosa; with Escherichia coli; in the data set on Staphylococcus aureus; in data set [12]) was inactive.

One may read the MIC as the lowest concentration found to suppress growth. A lower MIC goes with a more susceptible organism. One may read the IC50 as the concentration needed to halve the response being measured. A higher IC50 goes with weaker potency in that assay.

Values taken from ChEMBL document CHEMBL3102810, “Alkylamino derivatives of pyrazinamide: synthesis and antimycobacterial evaluation” (Bioorg Med Chem Lett, 2014).
